SIAE primary: human SIAE inhibitors, primary screen, biochemical, fluorescence polarization, FP-Rh probe, 1536-well HTS. Sialate O-acetylesterase (Homo sapiens), Q9HAT2. SIAE FP-Rh probe binding. inhibition, % at 9.66 µM. 370,000 tested, 0.69% active. AID 1053197, 2014;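 active means inhibition above a cutoff: mean of compounds within the control limits plus 3 SD of those, cut at about 17% in these data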;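 further: 0% = plate median of compound wells and 100% = probe without SIAE protein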
PRMT1 inh: PRMT1 methyltransferase inhibitors, primary screen, biochemical, fluorescence polarization. Protein arginine N-methyltransferase 1 (Homo sapiens), Q99873. recombinant PRMT1, activity-based probe fluorescence polarization. inhibition, % at 2.79 µM. 370,000 tested, 1.3% active. AID 652257, 2013;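 active means inhibition above about 21% made by adding two undisclosed values, limit read from the data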
ABHD4 inh: ABHD4 inhibitors, primary screen, biochemical, fluorescence polarization, mouse; (Lyso)-N-acylphosphatidylethanolamine lipase (Mus musculus), Q8VD66; purified mABHD4, FP-Rh probe fluorescence polarization; inhibition, % at 8.92 µM; 370,000 tested, 0.54% active;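 active means inhibition exceeding the mean over every tested compound plus 3 SD, cut at about 30% in these data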;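 further: 0% = plate median of compound wells and 100% = S159A mutant with DMSO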
Target sequence (Q8VD66 whole entry, looked up): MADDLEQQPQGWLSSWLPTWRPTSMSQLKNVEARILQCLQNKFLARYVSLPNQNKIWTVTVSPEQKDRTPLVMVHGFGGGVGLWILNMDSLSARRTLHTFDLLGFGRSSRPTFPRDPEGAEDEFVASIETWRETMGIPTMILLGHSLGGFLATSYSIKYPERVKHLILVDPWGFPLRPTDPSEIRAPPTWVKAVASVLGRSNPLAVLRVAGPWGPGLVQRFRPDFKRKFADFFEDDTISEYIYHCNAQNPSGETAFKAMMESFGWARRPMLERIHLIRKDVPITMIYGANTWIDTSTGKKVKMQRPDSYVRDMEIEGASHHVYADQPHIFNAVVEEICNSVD
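Test system: mABHD4 protein; Read-out basis: % inhibition; Incubation: 45 min + 60 min at 25 °C; Repeats: single replicate; Technique: fluorescence polarization with parallel and perpendicular emission, 525/598 nm; Compound: 8.92 µM, single dose; Benchmarks: full inhibition S159A mutant plus DMSO, zero as sample-well median.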
GASC-1 inh: inhibitors of GASC-1 histone demethylase, primary screen, biochemical, fluorescence, DELFIA europium; Lysine-specific demethylase 4C (Homo sapiens), Q9H3R0; GST-JMJD2C(1-420) H3K9me3 demethylation; inhibition, % at 2.35 µM; 330,000 tested, 0.069% active;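 active means more than half of a compound's replicate wells show inhibition beyond 50%, single wells judged on their own value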;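 further: signal counts dimethyl H3K9 product captured on neutravidin plate; 0% = median of DMSO wells and 100% = 0.3 times that DMSO median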
HTRA1 inh: HTRA1 serine protease inhibitors, primary screen, biochemical, fluorescence polarization, HTS; Q92743; recombinant HTRA1, FP-rhodamine activity-based probe; inhibition, % at 5.96 µM; 340,000 tested, 0.5% active; in the data active means inhibition above about 36%;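 further: 0% = enzyme with DMSO and 100% = wells lacking enzyme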
SIAE inh conf: human SIAE inhibitors, retest, confirmation, biochemical, fluorescence polarization, FP-Rh probe, triplicate | AID 1117263, 2014 | shares compounds with SIAE primary | SIAE FP-Rh activity-based probe | inhibition, % at 9.66 µM | 2,300 tested, 13% active;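 active means mean inhibition of the replicates above the hit cutoff set in the primary screen, cut at about 17% in these data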;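 further: 0% = SIAE with DMSO and probe and 100% = probe without SIAE; inhibitors lower polarization as more probe stays unbound to SIAE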
Starred values were filed as active, the others as inactive; · = no result shown. An excerpt weighted towards active compounds, which were near 2.4% of everything screened.

SMILES	SIAE primary	PRMT1 inh	ABHD4 inh	GASC-1 inh	HTRA1 inh	SIAE inh conf
O=C(O)[C@@H]1CCCN1C(=O)c1ccccc1N1C(=O)[C@@H]2Cc3c([nH]c4ccccc34)C(c3cccc(Cl)c3)N2C1=O (stereo partly specified)	44*	5	-24	18	-13	-11
O=C(Nc1ccc(Br)cc1Br)Nc1cccc2[nH]c([C@@H]3O[C@H](CO)[C@@H](O)[C@H](O)[C@H]3O)nc12	19*	2	1	·	·	2
COc1ccc(/C=N/NC(=O)c2ccccc2O)cc1Cn1cc([N+](=O)[O-])cn1	-3	4	3	-10	-3	·
COc1ccc(S(=O)(=O)N2CCN(C(=O)CN3C(=O)NC(C)(c4ccc5ccccc5c4)C3=O)CC2)cc1 (stereo unspecified)	17*	1	3	-36	-8	1
COc1cccc(CNC(=O)c2cccc(NC(=O)C3=C(C)OCCS3)c2)c1	21*	1	-11	-3	-4	-4
CCCNC(=O)c1cc(C2CCCCN2C(=O)c2cc(C(C)(C)C)nn2C)on1 (stereo unspecified)	0	1	5	·	·	·
C=CCn1c(SCC(=O)NCCCC)nc2scc(-c3ccco3)c2c1=O	-4	5	-20	-26	-10	·
CC1=C(C(=O)N(C(C)C)C(C)C)CC(CC(=O)NCc2cccs2)C(=O)N1CCCN1CCCC1=O (stereo unspecified)	21*	5	5	·	·	0
CC(=O)NC(c1ccco1)c1cc(Cl)c2cccnc2c1O (stereo unspecified)	18*	-1	18	·	·	7
O=C(NC(=S)N(Cc1ccccc1)Cc1ccccc1)c1ccccc1F	79*	4	2	-5	-12	-2
Cc1cc2c(OCC(CNC(C)(C)C)OC(=O)c3ccccc3)cccc2[nH]1 (stereo unspecified)	-2	-3	2	·	·	·
Cc1[nH]nc2c1C(c1ccc(-c3ccc(Cl)cc3)o1)C(C#N)=C(N)O2 (stereo unspecified)	18*	3	4	-7	0	-3
COc1ccc(N2C(=O)CC(N3CCN(c4ccccc4)CC3)C2=O)cc1 (stereo unspecified)	-1	7	-2	-5	-1	·
Cc1ccccc1CN1C(=O)CSCC1(C)C(=O)NC(C)C (stereo unspecified)	-1	-2	-5	·	·	·
COc1cc(NC2=Nc3cccc4cccc2c34)cc(OC)c1OC	24*	-2	0	0	0	9
CN(C)/C=C1\C(=O)N(c2ccc(Cl)c(Cl)c2)CS1(=O)=O	-3	0	2	5	2	·
COc1ccc(-c2cc(C(F)(F)F)nc(N3CCCCC3)n2)cc1OC	19*	1	2	-3	2	-4
CCCC(=O)NCc1ccc2c(c1)cc(C)n2C	-4	7	4	-1	7	·
CCCC(C(=O)NC1CCCC1)N(Cc1ccc2c(c1)OCO2)C(=O)c1snc(C(N)=O)c1N (stereo unspecified)	24*	-3	1	-6	-1	3
Cc1cccc(/C=C/C(=O)c2ccc(NC3=NCCCS3)cc2)c1	53*	5	-5	-12	-38	2
CCCCNc1c(-c2cccc(-c3ccc(OC)cc3)c2)nc2cc(C)ccn12	22*	6	29	·	13	15
Cc1ccc(OCc2n[nH]c(=S)n2-c2ccc(Cl)cc2)cc1	3	21	8	-9	1	·
CCCn1c(=O)[nH]c(=O)c2c1nc(-c1ccc(OC)c(Br)c1)n2CCOC	21*	-4	-8	-32	-3	-17
NNC(=O)c1cc(NS(=O)(=O)c2cccs2)cc(NS(=O)(=O)c2cccs2)c1	-43	1	-31	-14	-2	·
CCS(=O)(=O)Nc1ccc2c(c1)C(=O)N(C)[C@@H]1CC[C@H](CC(=O)NCCCN3CCOCC3)O[C@H]1CO2	18*	-6	-4	·	·	19*
SMILES	SIAE primary	PRMT1 inh	ABHD4 inh	GASC-1 inh	HTRA1 inh	SIAE inh conf
COc1ccc(Cl)cc1NC(=S)NCCc1ccc(S(N)(=O)=O)cc1	36*	-1	-3	1	-6	2
O=[N+]([O-])c1ccc(COc2cccc(CNc3ccc(F)cc3)c2)cc1	0	2	-10	2	-7	·
Cc1cc2ccccc2n1CCNC(=O)Cc1ccccc1	4	5	9	-3	35	·
Cn1c(SCc2ccccc2)nnc1-c1cnccn1	20*	-3	11	-1	4	6
COC(=O)c1ccc2nc(-c3ccc(OC)c(OC)c3)c(Cc3ccccc3C(F)(F)F)n2c1	2	0	-1	·	·	·
O=C(c1ccccc1F)N1CCN(c2ccccc2)CC1	17*	0	-7	-5	-2	0
O=C1c2cccc3c(N4CCCCC4)ccc(c23)C(=O)N1c1ccccn1	4	8	-6	-1	-2	·
